Experimental findings from ChEMBL document CHEMBL1142562, “Four new neuroprotective dihydropyranocoumarins from Angelica gigas” (2005) are described below.

Holding throughout (format): functional
Holding throughout (conditions): read-out: Activity

Experiment [1] can be described thus: Neuroprotective effect against glutamate-stimulated rat cortical cells assessed as cell viability at 0.1 uM after 1 hr by LDH assay relative to control. An outline of the steps: (§1)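 Mixed neuron–glia cortical cultures from Sprague-Dawley fetal rats (17-19 days old), matured ≥2 weeks and used at 17 days in vitro. Cultures were washed with DMEM and pretreated 1 h with compound in DMSO (0.1% final), then given 100 µM glutamate for 24 h. Viability was read as LDH efflux and expressed as % protection relative to control and glutamate-only cultures. Mean ± STD of three experiments, 5-6 cultures each.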

Experiment [2] is described as follows: Neuroprotective effect against glutamate-stimulated rat cortical cells assessed as cell viability at 10 uM after 1 hr by LDH assay relative to control. Summed up:
as §1

Experiment [3] can be described thus: Neuroprotective effect against glutamate-stimulated rat cortical cells assessed as cell viability at 1 uM after 1 hr by LDH assay relative to control. An outline of the steps:
as §1

With `C/C(=C\CO)C(=O)O[C@H]1Cc2cc3ccc(=O)oc3cc2OC1(C)C`, in experiment [1], the viability at 0.1 µM was 33.2%. Moreover, the viability at 10 µM in experiment [2] came out at 1.2%. Also, the viability at 1 µM in experiment [3] stood at 19.9%.
For `C/C(=C\C(=O)O[C@H]1Cc2cc3ccc(=O)oc3cc2OC1(C)C)CO`, in experiment [1], the viability at 0.1 µM came to 38.4%. Further, the viability at 10 µM in experiment [2] was determined as 35.1%. In addition, the viability at 1 µM in experiment [3] was found to be 34.1%.
The matching figures for `C[C@@H]1O[C@]1(C)C(=O)O[C@H]1Cc2cc3ccc(=O)oc3cc2OC1(C)C`: 70%, 49% and 52.5%.
The matching figures for `C[C@H]1O[C@@]1(C)C(=O)O[C@H]1Cc2cc3ccc(=O)oc3cc2OC1(C)C`: 47.5%, 56.7% and 61.1%.
Turning to `N#Cc1cc2c(cc1[N+](=O)[O-])=NC(=O)C(=O)N=2`, the viability at 0.1 µM in experiment [1] is 29%. The viability at 10 µM in experiment [2] came to 50.5%. The viability at 1 µM in experiment [3] was 40.5%.
With `NC(CCCP(=O)(O)O)C(=O)O` (racemic), the viability at 0.1 µM in experiment [1] is 10%. Moreover, the viability at 10 µM in experiment [2] came to 39%. Besides, the viability at 1 µM in experiment [3] was 25%.
On to `CC1(C)Oc2cc3oc(=O)ccc3cc2C[C@@H]1O` [DECURSINOL], for which the viability at 0.1 µM in experiment [1] was 33.4%. In experiment [2], the viability at 10 µM was found to be 40.7%. Moreover, the viability at 1 µM in experiment [3] amounted to 69.6%.
On the same counts, the results for `CC(C)=CC(=O)O[C@H]1Cc2cc3ccc(=O)oc3cc2OC1(C)C` [DECURSIN] are 39%, 65.1% and 50%.
Regarding `C[C@]12N[C@H](Cc3ccccc31)c1ccccc12` [DIZOCILPINE], in experiment [1], the viability at 0.1 µM stood at 54%. Further, the viability at 10 µM in experiment [2] was 70%. Besides, in experiment [3], the viability at 1 µM came out at 65%.
